Measurements reported in PubChem BioAssay AID652011 (Sanford-Burnham Center for Chemical Genomics, 2013).

Biological target: Endothelial PAS domain-containing protein 1 (Homo sapiens) (UniProt Q99814)
Experiment: HIF reporter inhibition across pancreatic and renal lines – cell-based, luminescence, MIAPaCa-2, 786-0, panel, SAR follow-up (AID 652011)
Conditions: MIAPaCa-2/PANC HIF reporter, luciferase luminescence, desferoxamine, overnight, HIF2a PANC, run 2; at 99 µM (top of the series)
Procedure, shortened: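 Detection: luminescence, One-Glo; Reagent: desferoxamine; Incubation: overnight seeding and compound exposure, 37 °C, 5% CO2, 10-min detection.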

Sequence of Endothelial PAS domain-containing protein 1 (Homo sapiens) (Q99814 whole entry, looked up, the tested form may be a part): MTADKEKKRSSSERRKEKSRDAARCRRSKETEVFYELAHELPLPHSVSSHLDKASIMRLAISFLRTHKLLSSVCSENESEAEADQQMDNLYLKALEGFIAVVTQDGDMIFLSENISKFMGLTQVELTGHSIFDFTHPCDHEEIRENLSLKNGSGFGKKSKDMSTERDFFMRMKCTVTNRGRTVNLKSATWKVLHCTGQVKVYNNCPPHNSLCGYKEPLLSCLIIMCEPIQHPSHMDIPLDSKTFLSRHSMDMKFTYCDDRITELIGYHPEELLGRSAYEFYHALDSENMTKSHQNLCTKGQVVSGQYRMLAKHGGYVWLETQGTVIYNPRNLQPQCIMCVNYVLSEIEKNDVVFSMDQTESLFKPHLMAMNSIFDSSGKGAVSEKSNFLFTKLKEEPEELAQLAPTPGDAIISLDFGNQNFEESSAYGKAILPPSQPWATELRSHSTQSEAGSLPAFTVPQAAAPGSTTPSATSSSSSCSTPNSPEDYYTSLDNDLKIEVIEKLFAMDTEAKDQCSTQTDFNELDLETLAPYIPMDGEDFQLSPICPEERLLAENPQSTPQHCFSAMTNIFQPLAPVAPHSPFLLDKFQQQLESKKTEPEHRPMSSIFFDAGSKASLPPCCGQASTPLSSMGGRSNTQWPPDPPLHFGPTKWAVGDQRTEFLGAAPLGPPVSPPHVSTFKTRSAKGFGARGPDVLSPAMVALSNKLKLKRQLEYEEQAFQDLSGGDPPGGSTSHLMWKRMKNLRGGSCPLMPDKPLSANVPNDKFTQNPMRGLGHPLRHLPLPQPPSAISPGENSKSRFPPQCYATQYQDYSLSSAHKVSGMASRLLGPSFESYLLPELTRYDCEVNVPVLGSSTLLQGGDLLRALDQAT

With `CCC(C)NC(=O)CCc1nc(-c2ccc(C(C)(C)C)cc2)no1` (stereo not given) as the compound, how does the inhibition read?
The inhibition was 52.2%.

For `CC(C)(C)NC(=O)CCc1nc(-c2ccccc2)no1`, which inhibition is on record?
The inhibition was -18.9%.

How did the inhibition turn out when `CC(C)(C)c1ccc(-c2noc(CCC(=O)NC3CCCC3)n2)cc1` was run?
Its inhibition is 121%.

With `CNC(=O)CCc1nc(-c2ccc(C(C)C)cc2)no1` as the compound, how does the inhibition read?
The inhibition was 8.04%.

How did the inhibition turn out when `CC(C)(C)c1ccc(-c2noc(CCC(=O)Nc3ccccc3)n2)cc1` was run?
The inhibition was 128%.

How did the inhibition turn out when `CCC(C)NC(=O)CCc1nc(-c2ccccc2)no1` (stereo not given) was run?
Its inhibition is -3.82%.

Which inhibition does the source give for `CC(C)(C)c1ccc(-c2noc(CCC(=O)N3CCOCC3)n2)cc1` here?
The inhibition was 32.4%.

Which inhibition does the source give for `COC(=O)CCc1nc(-c2ccc(C(C)(C)C)cc2)no1` here?
Its inhibition is 128%.

How did the inhibition turn out when `CCc1ccc(-c2noc(CCC(=O)NC(C)CC)n2)cc1` (stereo not given) was run?
The inhibition was -30.6%.

Which inhibition does the source give for `CNC(=O)CCc1nc(-c2ccc(F)cc2)no1` here?
Its inhibition is 8.8%.
